Laboratory results as given in ChEMBL document CHEMBL1143246, “Design and synthesis of bicyclic pyrimidinones as potent and orally bioavailable HIV-1 integrase inhibitors” (J Med Chem, 2008).
pIC50: −log10 of the molar value.

How the values were obtained:
[1] = tested on: Human immunodeficiency virus 1; assay: Antiviral activity against HIV1 in human MT4 cell assessed as inhibition of virus spread in presence of 10% fetal bovine serum; assay type: functional; conditions: Human immunodeficiency virus 1, MT4; read-out: CIC95
In short: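 Spread of HIV-1 infection in MT-4 human T-lymphoid cell culture with 10% fetal bovine serum; CIC95 is the concentration inhibiting spread by ≥95%; mean of at least three independent experiments.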

[2] = tested on: Human immunodeficiency virus 1; assay: Antiviral activity against HIV1 in human MT4 cell assessed as inhibition of virus spread in presence of 50% normal human serum; assay type: functional; conditions: Human immunodeficiency virus 1, MT4; read-out: CIC95
In short: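 Spread of HIV-1 infection in MT-4 human T-lymphoid cell culture with 50% normal human serum; CIC95 is the concentration inhibiting spread by ≥95%; mean of at least three independent experiments.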

Liver microsomes [3] = assay: Metabolic stability in rat liver microsomes in presence of NADPH; assay type: ADME, Microsome
In short: (§1)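 Liver microsomes (1 mg/mL) with test compound at 2 µM, incubated with UDPGA or NADPH; degradation measured by LC/MS/MS after 1 h.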

Liver [4] = assay: Metabolic stability in dog liver microsomes in presence of NADPH; assay type: ADME, Canis lupus familiaris, Microsome; in short: as §1
Liver microsomes [5] = assay: Metabolic stability in human liver microsomes in presence of NADPH; assay type: ADME, Microsome; in short: as §1
Liver microsomes [6] = assay: Metabolic stability in rat liver microsomes in presence of UDPGA; assay type: ADME, Microsome
Liver [7] = assay: Metabolic stability in dog liver microsomes in presence of UDPGA; assay type: ADME, Canis lupus familiaris, Microsome
Liver microsomes [8] = assay: Metabolic stability in human liver microsomes in presence of UDPGA; assay type: ADME, Microsome; in short: as §1
[9] = Protein binding in rat plasma; assay type: ADME, cell-free; conditions: read-out: PPB (converted)
In short: (§2)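 Plasma protein binding was measured by ultrafiltration after a 1 h incubation of compound in plasma at 37 °C.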

[10] = Protein binding in dog plasma; assay type: ADME, cell-free, Canis lupus familiaris; conditions: read-out: PPB (converted)
In short: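 Plasma protein binding measured by ultrafiltration after incubation at 37 °C for 1 h.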

[11] = Oral bioavailability in rat at 3 mg/kg; assay type: ADME, organism-based; conditions: in vivo
In short: (§3)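 In vivo PK: iv dosing in DMSO/PEG400/H₂O mixtures, oral dosing as methylcellulose suspension. Half-life was taken after iv dosing; AUC and Cmax after po dosing.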

[12] = Plasma clearance in rat at 3 mg/kg, po or 3 mg/kg, iv; assay type: ADME, organism-based; in short: as §3
[13] = Inhibition of recombinant HIV1 integrase strand transfer activity
Homo sapiens = organism: Homo sapiens; assay: Protein binding in human plasma; conditions: read-out: PPB (converted)
[14] = Oral bioavailability in dog at 2 mg/kg; assay type: ADME, organism-based, Canis lupus familiaris; conditions: in vivo; in short: as §3
[15] = Oral bioavailability in rhesus monkey at 6.5 mg/kg; assay type: ADME, organism-based, Macaca mulatta; conditions: in vivo
In short: (§4)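 Rhesus dosed 1 mg/kg iv in DMSO and 6.5 mg/kg po in 0.5% methylcellulose; plasma clearance and oral bioavailability.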

[16] = Plasma clearance in dog at 1 mg/kg, iv or 2 mg/kg, po; assay type: ADME, organism-based, Canis lupus familiaris; in short: as §3
[17] = Plasma clearance in rhesus monkey at 1 mg/kg, iv or 6.5 mg/kg, po; assay type: ADME, organism-based, Macaca mulatta; in short: as §4
[18] = molecular target: T1, DNA polymerase alpha catalytic subunit (Homo sapiens, UniProt P09884); assay: Inhibition of human DNA polymerase alpha
T1 sequence (P09884 whole entry): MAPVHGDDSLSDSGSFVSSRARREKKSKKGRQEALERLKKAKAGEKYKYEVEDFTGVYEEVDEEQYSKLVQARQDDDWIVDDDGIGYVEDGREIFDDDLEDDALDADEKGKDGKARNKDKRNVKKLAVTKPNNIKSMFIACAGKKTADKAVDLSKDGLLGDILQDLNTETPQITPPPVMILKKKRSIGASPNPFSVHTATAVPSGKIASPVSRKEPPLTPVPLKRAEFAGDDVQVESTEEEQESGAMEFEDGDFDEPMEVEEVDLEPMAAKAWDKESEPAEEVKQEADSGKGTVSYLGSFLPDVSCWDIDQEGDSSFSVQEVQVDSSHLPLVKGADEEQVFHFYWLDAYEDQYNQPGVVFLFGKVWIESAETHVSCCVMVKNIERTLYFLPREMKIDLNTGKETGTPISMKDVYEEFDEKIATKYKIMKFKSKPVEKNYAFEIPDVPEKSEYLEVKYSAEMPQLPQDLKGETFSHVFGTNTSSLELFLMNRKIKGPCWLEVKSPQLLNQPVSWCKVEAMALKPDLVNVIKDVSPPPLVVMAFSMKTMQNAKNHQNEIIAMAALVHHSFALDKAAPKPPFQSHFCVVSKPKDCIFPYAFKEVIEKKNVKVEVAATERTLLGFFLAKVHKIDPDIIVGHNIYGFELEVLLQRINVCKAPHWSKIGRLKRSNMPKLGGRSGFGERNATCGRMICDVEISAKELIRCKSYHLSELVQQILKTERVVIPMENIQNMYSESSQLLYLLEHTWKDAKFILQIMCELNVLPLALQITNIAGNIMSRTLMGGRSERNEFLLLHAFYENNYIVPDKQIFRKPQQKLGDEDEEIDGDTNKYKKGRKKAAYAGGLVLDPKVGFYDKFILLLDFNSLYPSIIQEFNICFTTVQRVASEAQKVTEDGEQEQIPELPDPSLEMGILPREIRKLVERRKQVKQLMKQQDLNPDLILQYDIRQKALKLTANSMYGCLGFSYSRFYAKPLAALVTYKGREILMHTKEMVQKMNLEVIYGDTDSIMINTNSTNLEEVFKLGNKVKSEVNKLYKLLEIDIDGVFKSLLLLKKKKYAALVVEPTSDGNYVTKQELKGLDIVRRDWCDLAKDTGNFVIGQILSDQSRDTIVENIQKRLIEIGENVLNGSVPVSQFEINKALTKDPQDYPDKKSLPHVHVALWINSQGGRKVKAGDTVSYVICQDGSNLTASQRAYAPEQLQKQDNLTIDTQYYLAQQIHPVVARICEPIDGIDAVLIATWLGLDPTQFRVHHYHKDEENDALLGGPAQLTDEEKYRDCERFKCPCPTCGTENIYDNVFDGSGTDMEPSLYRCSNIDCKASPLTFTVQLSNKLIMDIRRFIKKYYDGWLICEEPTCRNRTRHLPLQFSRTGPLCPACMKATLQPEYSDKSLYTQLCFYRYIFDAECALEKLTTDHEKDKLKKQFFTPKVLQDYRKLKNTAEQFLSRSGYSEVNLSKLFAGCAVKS

DNA polymerase beta = DNA polymerase beta (Homo sapiens, UniProt P06746); assay: Inhibition of human DNA polymerase beta
[19] = Inhibition of human DNA polymerase gamma
[20] = Inhibition of HIV-RNase-H; design: species or system Human immunodeficiency virus
[21] = Inhibition of HCV polymerase; design: species or system Hepacivirus hominis
[22] = molecular target: Voltage-gated inwardly rectifying potassium channel KCNH2 (Homo sapiens, UniProt Q12809); assay: Inhibition of human ERG
Sequence of Voltage-gated inwardly rectifying potassium channel KCNH2 (Q12809 whole entry): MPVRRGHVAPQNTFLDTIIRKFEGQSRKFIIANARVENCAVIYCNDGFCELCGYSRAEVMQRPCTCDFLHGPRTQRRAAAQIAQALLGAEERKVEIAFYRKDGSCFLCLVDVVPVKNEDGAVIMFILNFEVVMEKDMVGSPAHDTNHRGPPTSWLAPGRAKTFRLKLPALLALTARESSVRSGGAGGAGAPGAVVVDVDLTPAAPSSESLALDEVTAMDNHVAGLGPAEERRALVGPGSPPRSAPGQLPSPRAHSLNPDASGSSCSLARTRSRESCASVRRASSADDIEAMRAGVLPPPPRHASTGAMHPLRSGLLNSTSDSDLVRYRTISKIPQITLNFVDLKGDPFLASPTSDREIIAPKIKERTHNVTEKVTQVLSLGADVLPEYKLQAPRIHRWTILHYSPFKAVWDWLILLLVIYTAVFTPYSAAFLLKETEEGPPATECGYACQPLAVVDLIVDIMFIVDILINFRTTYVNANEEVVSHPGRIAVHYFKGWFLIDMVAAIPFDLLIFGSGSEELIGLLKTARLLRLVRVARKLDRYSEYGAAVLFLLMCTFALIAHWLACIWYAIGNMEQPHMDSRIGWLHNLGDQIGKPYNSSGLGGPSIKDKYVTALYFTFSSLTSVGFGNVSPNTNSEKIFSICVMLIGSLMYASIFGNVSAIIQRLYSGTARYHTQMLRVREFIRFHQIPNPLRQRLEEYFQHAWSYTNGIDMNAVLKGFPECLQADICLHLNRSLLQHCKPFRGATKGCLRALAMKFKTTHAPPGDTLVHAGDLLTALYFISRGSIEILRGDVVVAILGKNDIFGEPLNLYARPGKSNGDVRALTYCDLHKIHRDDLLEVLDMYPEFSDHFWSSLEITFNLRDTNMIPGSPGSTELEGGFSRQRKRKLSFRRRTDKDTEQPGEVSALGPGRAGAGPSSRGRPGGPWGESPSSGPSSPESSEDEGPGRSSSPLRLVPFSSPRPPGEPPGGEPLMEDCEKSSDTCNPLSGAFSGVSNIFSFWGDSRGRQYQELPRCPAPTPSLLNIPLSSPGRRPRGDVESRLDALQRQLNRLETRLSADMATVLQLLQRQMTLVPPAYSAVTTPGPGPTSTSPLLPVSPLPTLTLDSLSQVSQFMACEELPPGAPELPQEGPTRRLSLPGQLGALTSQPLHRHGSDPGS

Cytochrome P450 1A2 = molecular target: T2, Cytochrome P450 1A2 (Homo sapiens, UniProt P05177); assay: Inhibition of CYP1A2; assay type: ADME
T2 sequence (P05177 whole entry): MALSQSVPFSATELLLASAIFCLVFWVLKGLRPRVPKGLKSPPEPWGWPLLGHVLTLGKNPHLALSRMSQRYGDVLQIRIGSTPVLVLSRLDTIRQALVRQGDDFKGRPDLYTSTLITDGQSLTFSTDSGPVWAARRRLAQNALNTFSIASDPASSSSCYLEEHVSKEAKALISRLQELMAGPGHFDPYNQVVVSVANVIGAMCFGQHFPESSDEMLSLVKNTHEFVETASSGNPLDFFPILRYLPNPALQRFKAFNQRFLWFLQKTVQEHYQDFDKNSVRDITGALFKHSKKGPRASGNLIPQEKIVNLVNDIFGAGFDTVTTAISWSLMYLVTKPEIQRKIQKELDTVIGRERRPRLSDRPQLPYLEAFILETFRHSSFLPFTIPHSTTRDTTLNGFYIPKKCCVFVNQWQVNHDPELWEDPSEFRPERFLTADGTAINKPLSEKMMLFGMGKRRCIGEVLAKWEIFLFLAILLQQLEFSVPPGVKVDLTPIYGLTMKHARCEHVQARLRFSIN

Cytochrome P450 2C19 = Cytochrome P450 2C19 (Homo sapiens, UniProt P33261); assay: Inhibition of CYP2C19; assay type: ADME
Sequence of Cytochrome P450 2C19 (P33261 whole entry): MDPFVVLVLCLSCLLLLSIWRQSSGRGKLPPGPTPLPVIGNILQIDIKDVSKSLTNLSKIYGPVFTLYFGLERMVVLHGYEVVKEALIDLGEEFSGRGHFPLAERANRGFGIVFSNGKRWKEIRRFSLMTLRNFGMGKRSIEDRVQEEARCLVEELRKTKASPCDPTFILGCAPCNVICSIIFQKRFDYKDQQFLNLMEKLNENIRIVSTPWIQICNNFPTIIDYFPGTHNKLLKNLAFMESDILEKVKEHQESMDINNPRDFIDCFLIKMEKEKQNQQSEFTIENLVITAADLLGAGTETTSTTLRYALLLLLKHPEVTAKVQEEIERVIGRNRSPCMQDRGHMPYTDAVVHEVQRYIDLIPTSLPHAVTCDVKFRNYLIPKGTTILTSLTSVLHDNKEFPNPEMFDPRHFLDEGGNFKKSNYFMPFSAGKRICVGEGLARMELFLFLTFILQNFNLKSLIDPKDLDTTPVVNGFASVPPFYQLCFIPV

Cytochrome P450 2C9 = Cytochrome P450 2C9 (Homo sapiens, UniProt P11712); assay: Inhibition of CYP2C9; assay type: ADME
Sequence of Cytochrome P450 2C9 (P11712 whole entry): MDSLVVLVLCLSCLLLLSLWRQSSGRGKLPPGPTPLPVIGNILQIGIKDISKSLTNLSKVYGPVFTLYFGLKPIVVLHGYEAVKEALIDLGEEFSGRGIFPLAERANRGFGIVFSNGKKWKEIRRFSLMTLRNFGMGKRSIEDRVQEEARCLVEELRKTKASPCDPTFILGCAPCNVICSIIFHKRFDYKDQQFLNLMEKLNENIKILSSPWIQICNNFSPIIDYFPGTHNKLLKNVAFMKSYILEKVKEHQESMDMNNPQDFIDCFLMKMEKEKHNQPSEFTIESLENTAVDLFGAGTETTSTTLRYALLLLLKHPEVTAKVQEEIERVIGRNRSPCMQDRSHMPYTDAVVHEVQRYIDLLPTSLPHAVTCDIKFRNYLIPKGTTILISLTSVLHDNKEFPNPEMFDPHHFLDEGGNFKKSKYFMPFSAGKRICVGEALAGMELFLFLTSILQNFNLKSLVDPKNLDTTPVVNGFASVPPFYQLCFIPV

Cytochrome P450 2D6 = Cytochrome P450 2D6 (Homo sapiens, UniProt P10635); assay: Inhibition of CYP2D6; assay type: ADME
Sequence of Cytochrome P450 2D6 (P10635 whole entry): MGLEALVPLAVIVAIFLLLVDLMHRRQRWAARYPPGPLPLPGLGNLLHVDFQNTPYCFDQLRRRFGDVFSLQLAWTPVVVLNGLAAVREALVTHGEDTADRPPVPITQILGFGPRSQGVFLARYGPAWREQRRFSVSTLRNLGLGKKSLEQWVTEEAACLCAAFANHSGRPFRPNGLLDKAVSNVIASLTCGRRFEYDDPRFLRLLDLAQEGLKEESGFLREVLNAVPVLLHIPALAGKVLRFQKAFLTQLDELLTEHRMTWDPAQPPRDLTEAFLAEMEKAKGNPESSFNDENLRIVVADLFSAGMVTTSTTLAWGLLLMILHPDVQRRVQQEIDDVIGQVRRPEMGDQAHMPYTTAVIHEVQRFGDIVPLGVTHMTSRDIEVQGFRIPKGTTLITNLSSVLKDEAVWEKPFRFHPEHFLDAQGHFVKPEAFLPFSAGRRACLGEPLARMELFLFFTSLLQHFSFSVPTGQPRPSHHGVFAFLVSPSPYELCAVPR

Cytochrome P450 3A4 = Cytochrome P450 3A4 (Homo sapiens, UniProt P08684); assay: Inhibition of CYP3A4; assay type: ADME
Sequence of Cytochrome P450 3A4 (P08684 whole entry): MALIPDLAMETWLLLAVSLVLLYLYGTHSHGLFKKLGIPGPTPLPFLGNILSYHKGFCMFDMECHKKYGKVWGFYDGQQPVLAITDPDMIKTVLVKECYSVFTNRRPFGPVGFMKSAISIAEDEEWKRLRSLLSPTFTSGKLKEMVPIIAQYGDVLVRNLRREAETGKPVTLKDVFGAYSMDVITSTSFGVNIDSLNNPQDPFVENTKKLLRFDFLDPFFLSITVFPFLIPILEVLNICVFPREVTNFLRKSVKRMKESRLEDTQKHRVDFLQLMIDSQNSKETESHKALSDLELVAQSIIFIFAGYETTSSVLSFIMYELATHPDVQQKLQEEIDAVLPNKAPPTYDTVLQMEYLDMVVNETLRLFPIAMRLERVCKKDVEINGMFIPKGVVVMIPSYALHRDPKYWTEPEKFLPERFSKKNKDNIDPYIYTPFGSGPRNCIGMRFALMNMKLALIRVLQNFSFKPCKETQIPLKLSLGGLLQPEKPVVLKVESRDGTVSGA

[23] = Protein binding in rhesus monkey plasma; assay type: ADME, cell-free, Macaca mulatta; conditions: read-out: PPB (converted); in short: as §2
[24] = Metabolic stability in rhesus monkey liver microsomes in presence of UDPGA; assay type: ADME, Macaca mulatta, Microsome
In short: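 Single-point measurement: compound 2 µM, microsomes 0.3 mg/mL, with UDPGA; degradation quantified by LC/MS/MS after 1 h of incubation.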

[25] = Oral bioavailability in dog at 4 mg/kg; assay type: ADME, organism-based, Canis lupus familiaris; conditions: in vivo; in short: as §3
[26] = Plasma clearance in dog at 1 mg/kg, iv or 4 mg/kg, po; assay type: ADME, organism-based, Canis lupus familiaris; in short: as §3
[27] = Half life in rat at 3 mg/kg, iv; assay type: ADME, organism-based; design: dose 3 mg/kg, route intravenous; conditions: in vivo; in short: as §3
[28] = Half life in dog at 1 mg/kg, iv; assay type: ADME, organism-based, Canis lupus familiaris; design: dose 1 mg/kg, route intravenous; conditions: in vivo; in short: as §3
[29] = AUC in rat at 3 mg/kg, po; assay type: ADME, organism-based; design: dose 3 mg/kg, route oral; conditions: plasma; in short: as §3
[30] = AUC in rat at 10 mg/kg, po; assay type: ADME, organism-based; design: dose 10 mg/kg, route oral; conditions: plasma; in short: as §3
[31] = Cmax in rat at 3 mg/kg, po; assay type: ADME, organism-based; design: dose 3 mg/kg, route oral; conditions: in vivo; in short: as §3
[32] = Cmax in rat at 10 mg/kg, po; assay type: ADME, organism-based; design: dose 10 mg/kg, route oral; conditions: in vivo; in short: as §3
[33] = Volume of distribution at steady state in rat at 3 mg/kg, iv or 3 mg/kg, po; assay type: ADME, organism-based; conditions: in vivo, read-out: Vdss
[34] = Volume of distribution at steady state in dog at 1 mg/kg, iv or 4 mg/kg, po; assay type: ADME, organism-based, Canis lupus familiaris; conditions: in vivo, read-out: Vdss
In short: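 Dogs received 1 mg/kg intravenously in DMSO/PEG400/H₂O (20%-40%-40%) and 4 mg/kg orally as a 1% methylcellulose suspension. Volume of distribution was derived from the plasma concentration data.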

## CN(C(=O)CS(=O)(=O)N(C)C)[C@H]1CCCn2c1nc(C(=O)NCc1ccc(F)cc1)c(O)c2=O
[1]
  IC95: 16 nM
[2]
  IC95: 31 nM
Liver microsomes [3]
  Stability: 51 %/hr
Liver [4]
  Stability: 15 %/hr
Liver microsomes [5]
  Stability: 36 %/hr
Liver microsomes [6]
  Stability: 47 %/hr
Liver [7]
  Stability: 24 %/hr
Liver microsomes [8]
  Stability: 46 %/hr
[9]
  fraction unbound: 0.26
[10]
  fraction unbound: 0.29
[11]
  bioavailability: 17%
[12]
  clearance: 55 mL/min/kg
[13]
  pIC50: 8.15
Homo sapiens
  fraction unbound: 0.22

## CN(C)S(=O)(=O)N(C)[C@@H]1CCCn2c1nc(C(=O)NCc1ccc(F)cc1)c(O)c2=O
[1]
  IC95: 16 nM
[2]
  IC95: 44 nM
Liver microsomes [6]
  Stability: 81 %/hr
Liver [7]
  Stability: 46 %/hr
[9]
  fraction unbound: 0.01
[10]
  fraction unbound: 0.11
[11]
  bioavailability: 63%
[14]
  bioavailability: 42%
[15]
  bioavailability: 9%
[12]
  clearance: 1.8 mL/min/kg
[16]
  clearance: 3.8 mL/min/kg
[17]
  clearance: 27 mL/min/kg
[18]
  pIC50: < 3.70
DNA polymerase beta
  pIC50: < 3.70
[19]
  pIC50: < 3.70
[20]
  pIC50: < 4.60
[21]
  pIC50: < 4.30
[22]
  pIC50: 4.70
Cytochrome P450 1A2
  pIC50: < 4.00
Cytochrome P450 2C19
  pIC50: < 4.00
Cytochrome P450 2C9
  pIC50: < 4.00
Cytochrome P450 2D6
  pIC50: < 4.00
Cytochrome P450 3A4
  pIC50: < 4.00
[23]
  fraction unbound: 0.14
[24]
  Stability: 84 %/hr
[13]
  pIC50: 8.15
Homo sapiens
  fraction unbound: 0.19

## CN(C)C(=O)C(=O)N(C)[C@H]1CCCn2c1nc(C(=O)NCc1ccc(F)cc1)c(O)c2=O
[1]
  IC95: 33 nM
[2]
  IC95: 43 nM
[9]
  fraction unbound: 0.16
[10]
  fraction unbound: 0.34
[11]
  bioavailability: 47%
[12]
  clearance: 11 mL/min/kg
[25]
  bioavailability: 39%
[26]
  clearance: 15 mL/min/kg
[27]
  half-life: 14 h
[28]
  half-life: 1.7 h
[29]
  AUC: 2.5 µM·h
[30]
  AUC: 3.8 µM·h
[31]
  Cmax: 2000 nM
[32]
  Cmax: 2500 nM
[33]
  Vd: 3 L/kg
[34]
  Vd: 1.2 L/kg
[13]
  pIC50: 7.92
Homo sapiens
  fraction unbound: 0.37
